# STAT3 blocker: STAT3 signaling inhibition; 0.89% of 190,000 active; U3A cells, IL-6 STAT3-luciferase reporter, luminescence; host cell line lacks STAT1; inhibition, % at 5.5 µM;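 active means inhibition above the mean inhibition across all screened compounds plus 3 SD, cut at about 44% in these data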;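 further: 0% = DMSO only wells and 100% = 100 µM nifuroxazide control wells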
# PPC-1+TRAIL kill: PPC-1 cancer cell killing with TRAIL present; PPC-1 cells + TRAIL, ATPLite viability luminescence; cell killing (% activity), % at 4 µM or 5 µM; 0.41% of 220,000 active;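 active means cell killing above 50% in the first pass at 4 µM, then a duplicate retest at 5 µM averaging 50% or more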;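 further: plate controls were cells with TRAIL plus DMSO for no effect and medium-only wells lacking cells for full effect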
# TRAIL sens C8: sensitizes caspase-8 expressing cells to TRAIL; NB7+C8 cells + TRAIL, ATPlite viability luminescence; inhibition (viability loss, TRAIL sensitization), % at 10 µM; 1% of 360,000 active; AID 624354;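 active means compounds causing at least 50% loss of cell viability in the single-dose screen, relative to plate controls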
# STAT3 act: activators of IL-6 induced STAT3 signaling. 0.91% of 190,000 active. activation (% of control), % at 5.6 µM. U3A cells, IL-6 STAT3-luciferase reporter, luminescence; 100% = signal with IL-6 EC80 alone;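 active means activation above the screen-wide mean of compound activation plus 3 SD, cut at about 130% in these data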;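 further: 0% = background luminescence of wells with medium and substrate only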
#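 Test system: Human STAT1-deficient U3A cells with stable STAT3-luciferase reporter | Also added: Interleukin-6, 33 ng/mL | Timing: Compound pre-incubation 1 h before IL-6, then 6 h stimulation at 37 °C | Technique: Luciferase reporter luminescence | Read-out: Percent of IL-6-only median luminescence | Benchmarks: IL-6-only wells as 100% reference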
# STAT1 blocker: STAT1 signaling inhibition; NIH 3T3 STAT1-luciferase reporter, IFN-gamma, luminescence; inhibition, % at 5.5 µM; 0.35% of 200,000 active; AID 920;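 active means inhibition above a set limit, the mean inhibition across all tested compounds plus 3 SD, cut at about 34% in these data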;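 further: 0% = IFN-gamma with DMSO and 100% = IFN-gamma with 300 µM nifuroxazide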
# An asterisk follows results filed as active; nt = not tested or not shown. Rows were chosen to be rich in hits. Some 1.8% of all compounds tested hit in one or more screens of this group.
SMILES,STAT3 blocker,PPC-1+TRAIL kill,TRAIL sens C8,STAT3 act,STAT1 blocker
O=C(O)C1CC2(Cl)C(Cl)=C(Cl)C1(Cl)C2(Cl)Cl (stereo not given),nt,nt,4,nt,nt
CC(C)CCn1c(=O)c(C(=O)Nc2ccccc2S(N)(=O)=O)c(O)c2ccccc21,-14,12,52*,113,-3
COc1ccc(-c2cc(C(=O)N3CCC4(CC3)OCCO4)c3ccccc3n2)cc1,nt,nt,42,nt,nt
CCN1CCC2(CC1)NC(=O)c1ccccc1O2,16,14,0,95,-10
Cc1cc(-c2ccccc2)cc(-c2ccccc2)[n+]1CCc1ccccc1,nt,nt,47,nt,nt
CCOC(=O)[C@]12Cc3cc(C)ccc3[C@H]1N(C1CCCCC1)C(=O)c1cc(OC)ccc12,nt,nt,96*,nt,nt
Clc1ccc(C[n+]2c(-c3ccccc3)cc(-c3ccccc3)cc2-c2ccccc2)cc1,nt,nt,69*,nt,nt
COc1ccc(CC(=O)N2CCN(C)CC2)cc1,0,18,2,103,0
NC(=O)c1cc([N+](=O)[O-])cc([N+](=O)[O-])c1,nt,nt,-3,nt,nt
Nc1ncnc2c1ccn2[C@@H]1O[C@H](CO)[C@@H](O)[C@H]1O,nt,nt,88*,nt,nt
CC(C)(C)c1cc([N+](=O)[O-])cc(C(C)(C)C)c1O,60*,21,nt,52,59*
O=C1C=Cc2ccccc2C1=O,-44,4,nt,141*,9
CCOc1ccc(-c2cc(C(=O)N3CCC4(CC3)OCCO4)c3ccccc3n2)cc1,nt,nt,71*,nt,nt
CC1=C(N2CC2)C(=O)C(CO)=C(N2CC2)C1=O,nt,nt,77*,nt,nt
Cc1cccc(N=C2c3cc([N+](=O)[O-])ccc3-c3c2cc([N+](=O)[O-])cc3[N+](=O)[O-])c1,nt,nt,29,nt,nt
CC(=O)OC1CC(OC2C(O)CC(OC3C(O)CC(OC4CCC5(C)C(CCC6C5CCC5(C)C(C7=CC(=O)OC7)CCC65O)C4)OC3C)OC2C)OC(C)C1OC1OC(CO)C(O)C(O)C1O (stereo not given),nt,nt,66*,nt,nt
COC(=O)C12OCC34C(CC5C(C)=C(O)C(=O)CC5(C)C3C(O)C1O)OC(=O)C(OC(=O)/C=C(\C)C(C)C)C24 (stereo not given),nt,nt,58*,nt,nt
O=C(O)c1cc[c]([Hg][Cl])cc1,nt,nt,11,nt,nt
C[C@@H]1O[C@@H](O[C@@H]2C=C3CCC4C(CC[C@]5(C)[C@@H](c6ccc(=O)oc6)CC[C@]45O)[C@@]3(C)CC2)[C@H](O)[C@H](O)[C@H]1O (stereo not given in full),nt,nt,75*,nt,nt
CC[n+]1c(/C=C/C=C/c2ccc(N(C)C)cc2)sc2ccccc21,nt,48,63*,nt,nt
C=CC1CN2CCC1CC2[C@@H](OC(=O)c1ccc(OC)cc1)c1ccnc2ccccc12 (stereo not given in full),3,54*,0,98,4
CCOC(=O)[C@]12Cc3cc(C)ccc3[C@H]1N(C(C)C)C(=O)c1ccccc12,nt,nt,83*,nt,nt
CCCCn1c(=O)c(C(=O)Nc2ccccc2C)c(O)c2ccccc21,nt,nt,-18,nt,nt
Cc1cccc(NC(=O)COC(=O)c2cc(C)n(C3CC3)c2C)c1,nt,nt,-13,nt,nt
C[CH2][Hg][S]c1ccccc1C(=O)O,nt,nt,62*,nt,nt
SMILES,STAT3 blocker,PPC-1+TRAIL kill,TRAIL sens C8,STAT3 act,STAT1 blocker
C[C@@H]1O[C@@H](O[C@@H]2C=C3CC[C@@H]4C(CC[C@]5(C)[C@@H](c6ccc(=O)oc6)CC[C@]45O)[C@@]3(C)CC2)[C@H](O)[C@H](O)[C@H]1O (stereo not given in full),nt,nt,76*,nt,nt
CC(=O)C1CCC2(O)C3CCC4=CC(=O)CCC4(C)C3CCC12C (stereo not given),nt,nt,-12,nt,nt
COc1ccc(CC2NCC(O)C2OC(C)=O)cc1 (stereo not given),nt,nt,85*,nt,nt
CC(NC(=O)N1CC1(C)C)c1ccccc1 (stereo not given),nt,nt,-7,nt,nt
C[C@@H]1COc2cccc(N3CCN(C)CC3)c2S(=O)(=O)N1,nt,nt,1,nt,nt
CCOP(=O)(OCC)Oc1cc(C)c(N(C)C)c(C)c1,nt,-1,5,nt,nt
CCOC(=O)c1cc2c(cn1)[C@@H](CCO)NC2,nt,nt,9,nt,nt
N#Cc1ncc(N=Cc2ccc(N(CCCl)CCCl)cc2)s1,nt,nt,-4,nt,nt
CCCCCN1C(=O)c2ccccc2[C@@]2(C(=O)OCC)Cc3cc(OC)ccc3[C@@H]12,nt,nt,59*,nt,nt
Oc1ccc(-[n+]2c(-c3ccccc3)cc(-c3ccccc3)cc2-c2ccccc2)cc1,nt,nt,65*,nt,nt
COC(COC(N)=O)C1=C(N2CC2)C(=O)C(C)=C(N2CC2)C1=O (stereo not given),nt,nt,74*,nt,nt
c1ccc2c(CNC3CCCCC3)c[nH]c2c1,-48,-4,nt,137*,3
COC(=O)C1=C(c2c(C)noc2C)C[C@@H]2CC[C@H]1N2C(=O)NCCNC(C)=O,nt,nt,-8,nt,nt
CCOC(=O)[C@]12Cc3cc(OC)ccc3[C@H]1N(C1CCCCC1)C(=O)c1cc(OC)ccc12,nt,nt,76*,nt,nt
Brc1ccc2c(c1)C(OC1CN3CCC1CC3)c1ccccc1CS2 (stereo not given),-3,82*,6,105,-15
C[C@]12CC[C@H](O)C[C@H]1CC[C@@H]1[C@@H]2CC[C@]2(C)C(=O)CC[C@@H]12,nt,nt,1,nt,nt
COC12C(COC(N)=O)C3=C(C(=O)C(C)=C(N)C3=O)N1CC1C2N1C (stereo not given),nt,1,-1,nt,nt
CCC(C)C1NC(=O)C(NC(=O)C(CC(C)C)N(C)C(=O)C2CCCN2C(=O)C(C)O)C(C)OC(=O)C(Cc2ccc(OC)cc2)N(C)C(=O)C2CCCN2C(=O)C(CC(C)C)NC(=O)[C@H](C)C(=O)[C@H](C(C)C)OC(=O)CC1O (stereo not given in full),nt,nt,82*,nt,nt
CCCC1(CCC)C(=O)NC(=NCc2ccccc2)NC1=O,-2,2,77*,104,10
O=C(CCS(=O)(=O)c1ccc(Br)cc1)N1CCC2(CC1)OCCO2,14,8,-1,94,48*
CCCC1(CCC)C(=O)NC(=Nc2ccccc2)NC1=O,-1,7,11,102,4
CN(Cc1c[nH]c2ccccc12)C1CCCCC1,-12,-5,-5,120,11
COc1ccc(-c2nc3ccccc3c(=O)o2)cc1,13,47,55*,90,-7
Cc1cccc(C)c1-n1nnnc1C(CCc1ccccc1)N1CCC(n2c(=O)[nH]c3ccccc32)CC1 (stereo not given),nt,nt,82*,nt,nt
CCOC(=O)[C@]12Cc3ccccc3[C@H]1N(C)C(=O)c1cc(OC)ccc12,nt,nt,8,nt,nt
CC(C(=O)c1c[nH]c2ccccc12)N1CCc2ccccc2C1 (stereo not given),-37,-12,-8,134*,-14
Cn1c(O)c(Cc2ccc(OCc3ccccc3)cc2)c(=O)n(C)c1=O,nt,nt,10,nt,nt
COc1ccc2nc(-c3ccc(CN4CCC(n5c(=O)[nH]c6ccccc65)CC4)cc3)c(-c3ccccc3)nc2c1,nt,nt,51*,nt,nt
COc1cccc(C2CCN(C)C2)c1 (stereo not given),nt,nt,11,nt,nt
Cc1ncoc1C(=O)NCC1=C(c2ccc(S(C)(=O)=O)cc2)C[C@@H]2CC[C@H]1N2Cc1ccco1,nt,nt,-11,nt,nt

# Assay outcomes as filed in PubChem.
